The source made the active and inactive calls.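 How the source made its calls, unless noted: active means viability at or below 10% of carrier control in both of two separate runs; inconclusive means viability at or below 10% in only one of the two runs; inactive means the rest.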
How the values were obtained:
[1] = Her2 expression decrease, cell viability multiplex – SKBR3 breast tumor cells, AlphaScreen, ATP viability, primary screen (AID 461;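 active means Her2 level under about 52% in both replicate screens, with viability over 70% of control, limit read from the data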;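 on Her2 level: lower value means less Her2 protein in the cells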;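 on viability: percent of carrier control wells set as 100% viability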); conditions: SKBR3 Her2 protein level, 18-24 h, measured here: SKBR3 viability, ATP luminescence, at 10 µM
[2] = biological target: Receptor tyrosine-protein kinase erbB-2 (Homo sapiens) (UniProt P04626); experiment: as above; conditions: 18-24 h, at 10 µM, stronger effect = lower value
[3] = reduced viability of SK-BR-3 breast cancer cells – cell-based, 24 h, human, pilot screen (AID 572); conditions: SK-BR-3 viability, CellTiter-Glo luminescence, at 10 µM, stronger effect = lower value;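 further: compound exposure lasted between 18 and 24 h rather than exactly 24 h; 100% = carrier-treated control wells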
[4] = HUVEC growth inhibition – cell-based, human, primary screen (AID 575;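 active means viability at or below 30% in both replicate assays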;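 further: 100% = median of untreated cell wells with 0.1% DMSO on each plate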); conditions: HUVEC proliferation, CellTiter-Glo luminescence, 72 h; at 10 µM; stronger effect = lower value
How it was run: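 Timing: 72 h treatment at 37 °C; material: HUVEC primary cells; technique: CellTiter-Glo luminescence measuring cellular ATP; controls: vehicle and MePR control wells; measure: percent of median DMSO-control luminescence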

[5] = H69AR cell proliferation blockers – human, duplicate replicates, primary screen (AID 580;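 active means viability at or under a set limit in both replicates, limit being median viability minus 3 SD, cut at about 48% in these data, passing the limit was not always enough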;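 further: 100% = mean luminescence of untreated wells and 0% = no signal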); conditions: H69AR lung tumor cells viability, ATP luminescence, 72 h; at 10 µM; stronger effect = lower value
[6] = MRP1 drug-resistance reversers in H69AR cells – cell-based, doxorubicin co-treatment, pilot screen (AID 601;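 active means viability loss from added drug above about 55%, and viability with drug at most 40%, in both replicates, limit read from the data, passing the limit was not always enough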); conditions: CellTiter-Glo, 72 h, at 10 µM; for differential viability (reversal): stronger effect = higher value
[7] = yeast transport mutant growth inhibition pilot in 384-well plates, post-Golgi transport modulator project (AID 636; in the data active means inhibition above about 31%); conditions: absorbance 615 nm, about 18 h, stronger effect = higher value
[8] = growth suppression of yeast trafficking mutant, preliminary HTS, modulators of trafficking downstream of Golgi apparatus project, 1536-format plate, OD 615 nm (AID 637; in the data active means inhibition above about 30%); conditions: yeast transport mutant growth, absorbance 615 nm, 18 h; stronger effect = higher value
[9] = H69AR cells + 2 uM doxorubicin, measured here: viability with 2 uM doxorubicin, stronger effect = lower value
[10] = H69AR cells, compound alone cytotoxicity

Sequence of Receptor tyrosine-protein kinase erbB-2 (Homo sapiens) (P04626 whole entry, looked up): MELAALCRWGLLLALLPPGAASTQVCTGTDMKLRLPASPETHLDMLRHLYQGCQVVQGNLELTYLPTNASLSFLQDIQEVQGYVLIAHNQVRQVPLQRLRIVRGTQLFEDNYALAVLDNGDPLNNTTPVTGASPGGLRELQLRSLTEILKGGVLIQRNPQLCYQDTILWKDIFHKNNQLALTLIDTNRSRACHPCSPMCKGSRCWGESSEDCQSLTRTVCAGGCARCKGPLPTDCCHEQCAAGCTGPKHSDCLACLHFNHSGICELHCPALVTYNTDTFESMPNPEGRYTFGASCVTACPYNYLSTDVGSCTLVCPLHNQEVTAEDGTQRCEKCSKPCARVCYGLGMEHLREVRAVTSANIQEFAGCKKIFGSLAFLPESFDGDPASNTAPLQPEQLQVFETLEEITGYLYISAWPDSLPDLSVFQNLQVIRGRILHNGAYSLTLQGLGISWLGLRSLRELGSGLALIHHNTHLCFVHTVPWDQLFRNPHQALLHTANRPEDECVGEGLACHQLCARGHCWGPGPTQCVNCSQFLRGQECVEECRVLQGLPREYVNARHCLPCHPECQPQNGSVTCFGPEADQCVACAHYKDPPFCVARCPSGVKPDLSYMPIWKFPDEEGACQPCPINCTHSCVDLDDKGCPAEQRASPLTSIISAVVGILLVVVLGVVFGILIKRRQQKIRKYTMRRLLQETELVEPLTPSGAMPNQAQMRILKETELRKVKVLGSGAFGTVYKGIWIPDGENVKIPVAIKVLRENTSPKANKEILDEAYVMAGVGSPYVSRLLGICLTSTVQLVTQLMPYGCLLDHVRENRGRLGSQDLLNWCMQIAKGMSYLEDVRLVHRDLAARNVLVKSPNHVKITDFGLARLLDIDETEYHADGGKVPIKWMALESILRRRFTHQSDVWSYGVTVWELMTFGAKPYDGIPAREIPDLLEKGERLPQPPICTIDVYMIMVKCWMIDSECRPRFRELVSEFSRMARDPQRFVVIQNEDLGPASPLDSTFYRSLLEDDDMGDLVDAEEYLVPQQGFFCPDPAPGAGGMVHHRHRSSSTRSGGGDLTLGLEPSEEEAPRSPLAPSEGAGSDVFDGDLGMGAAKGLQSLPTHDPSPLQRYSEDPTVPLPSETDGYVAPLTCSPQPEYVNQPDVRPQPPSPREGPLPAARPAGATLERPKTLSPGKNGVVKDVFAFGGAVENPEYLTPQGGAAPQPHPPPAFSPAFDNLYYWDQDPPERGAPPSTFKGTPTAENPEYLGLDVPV

CC(C(=O)NC1CCCCCC1)N(c1ccccc1)S(C)(=O)=O (stereo not given)
viability [1]: 112% | Her2 level [2]: 97.5% (inactive) | viability [3]: 112% (inactive) | viability [4]: 114% (inactive) | viability [5]: 109% (inactive) | differential viability (reversal) ([6]; H69AR cells + 2 uM doxorubicin): 6.19% (inactive) | viability [6, 9]: 103% | viability [6, 10]: 109% | inhibition [7]: -2.24% (inactive) | inhibition [8]: 2.79% (inactive)

CCCC(NC(=O)c1ccccc1)c1nc2ccccc2n1Cc1ccc(C(=O)OC)o1 (stereo not given)
viability [1]: 98% | Her2 level [2]: 105% (inactive) | viability [3]: 98% (inactive) | viability [4]: 85.4% (inactive) | viability [5]: 95% (inactive) | differential viability (reversal) ([6]; H69AR cells + 2 uM doxorubicin): 4.1% (inactive) | viability [6, 9]: 90.9% | viability [6, 10]: 95% | inhibition [7]: -2.76% (inactive) | inhibition [8]: -9.17% (inactive)

COc1ccc(C2=Nn3c(nnc3-c3cccnc3)SC2)cc1
viability [1]: 83.5% | Her2 level [2]: 93.5% (inactive) | viability [3]: 83.5% (inactive) | viability [4]: 97.1% (inactive) | viability [5]: 64.7% (inactive) | differential viability (reversal) ([6]; H69AR cells + 2 uM doxorubicin): -16.5% (inactive) | viability [6, 9]: 81.2% | viability [6, 10]: 64.7% | inhibition [7]: -6.32% (inactive) | inhibition [8]: 0.48% (inactive)

Cn1nnnc1SCC(=O)NCc1ccco1
viability [1]: 95% | Her2 level [2]: 110% (inactive) | viability [3]: 95% (inactive) | viability [4]: 91.8% (inactive) | viability [5]: 95.8% (inactive) | differential viability (reversal) ([6]; H69AR cells + 2 uM doxorubicin): 9.46% (inactive) | viability [6, 9]: 86.3% | viability [6, 10]: 95.8% | inhibition [7]: 1.2% (inactive) | inhibition [8]: -6.72% (inactive)

CC(Oc1ccc(Cl)cc1Cl)C(=O)Nc1ncccn1 (stereo not given)
viability [1]: 93.5% | Her2 level [2]: 108% (inactive) | viability [3]: 93.5% (inactive) | viability [4]: 99.6% (inactive) | viability [5]: 97.2% (inactive) | differential viability (reversal) ([6]; H69AR cells + 2 uM doxorubicin): 9.42% (inactive) | viability [6, 9]: 87.7% | viability [6, 10]: 97.2% | inhibition [7]: -1.17% (inactive) | inhibition [8]: -11% (inactive)

COc1cc(OC)cc(OCC(O)Cn2cnc(-c3ccccc3)c2)c1 (stereo not given)
viability [1]: 90% | Her2 level [2]: 84% (inactive) | viability [3]: 90% (inactive) | viability [4]: 88% (inactive) | viability [5]: 83.8% (inactive) | differential viability (reversal) ([6]; H69AR cells + 2 uM doxorubicin): -11.4% (inactive) | viability [6, 9]: 95.2% | viability [6, 10]: 83.8% | inhibition [7]: 3.64% (inactive) | inhibition [8]: -2.13% (inactive)

CS(=O)(=O)N1CCCC(C(=O)NCCCN2CCC(Cc3ccccc3)CC2)C1 (stereo not given)
viability [1]: 108% | Her2 level [2]: 115% (inactive) | viability [3]: 108% (inactive) | viability [4]: 101% (inactive) | viability [5]: 103% (inactive) | differential viability (reversal) ([6]; H69AR cells + 2 uM doxorubicin): 0.23% (inactive) | viability [6, 9]: 103% | viability [6, 10]: 103% | inhibition [7]: 2.6% (inactive) | inhibition [8]: -5.56% (inactive)

CSc1nc(=NC(C)=O)ss1
viability [1]: 122% | Her2 level [2]: 88.5% (inactive) | viability [3]: 122% (inactive) | viability [4]: 84.7% (inactive) | viability [5]: 71.8% (inactive) | differential viability (reversal) ([6]; H69AR cells + 2 uM doxorubicin): -20% (inactive) | viability [6, 9]: 91.8% | viability [6, 10]: 71.8% | inhibition [7]: -6.8% (inactive) | inhibition [8]: -10% (inactive)

Cn1nnnc1SCSc1nnnn1C
viability [1]: 84% | Her2 level [2]: 83% (inactive) | viability [3]: 84% (inactive) | viability [4]: 95.5% (inactive) | viability [5]: 96.9% (inactive) | differential viability (reversal) ([6]; H69AR cells + 2 uM doxorubicin): 7.5% (inactive) | viability [6, 9]: 89.4% | viability [6, 10]: 96.9% | inhibition [7]: -5% (inactive) | inhibition [8]: -0.95% (inactive)

C/C(=N\O)C(=O)NCCCNCCCN(C)C
viability [1]: 104% | Her2 level [2]: 94.5% (inactive) | viability [3]: 104% (inactive) | viability [4]: 117% (inactive) | viability [5]: 98.2% (inactive) | differential viability (reversal) ([6]; H69AR cells + 2 uM doxorubicin): -3.41% (inactive) | viability [6, 9]: 102% | viability [6, 10]: 98.2% | inhibition [7]: -6.16% (inactive) | inhibition [8]: 0.48% (inactive)

COc1ccc(OC)c(S(=O)(=O)N2CCC(C(=O)NCC3CCCO3)CC2)c1 (stereo not given)
viability [1]: 101% | Her2 level [2]: 84.5% (inactive) | viability [3]: 101% (inactive) | viability [4]: 106% (inactive) | viability [5]: 98.9% (inactive) | differential viability (reversal) ([6]; H69AR cells + 2 uM doxorubicin): 8.66% (inactive) | viability [6, 9]: 90.2% | viability [6, 10]: 98.9% | inhibition [7]: -6.27% (inactive) | inhibition [8]: -3.49% (inactive)

O=C(Cc1cccs1)Nc1ccccc1C(=O)O
viability [1]: 109% | Her2 level [2]: 96.5% (inactive) | viability [3]: 109% (inactive) | viability [4]: 87.5% (inactive) | viability [5]: 103% (inactive) | differential viability (reversal) ([6]; H69AR cells + 2 uM doxorubicin): 5.91% (inactive) | viability [6, 9]: 97.2% | viability [6, 10]: 103% | inhibition [7]: -4.67% (inactive) | inhibition [8]: 5.16% (inactive)

CCSc1ccccc1C(=O)Nc1cccc(OC)c1
viability [1]: 110% | Her2 level [2]: 97% (inactive) | viability [3]: 110% (inactive) | viability [4]: 115% (inactive) | viability [5]: 98.4% (inactive) | differential viability (reversal) ([6]; H69AR cells + 2 uM doxorubicin): 11.7% (inactive) | viability [6, 9]: 86.6% | viability [6, 10]: 98.4% | inhibition [7]: -8.49% (inactive) | inhibition [8]: -3.33% (inactive)

Cc1ccccc1-n1c(=O)cc(N2CCN(C(=O)c3ccco3)CC2)[nH]c1=O
viability [1]: 86% | Her2 level [2]: 100% (inactive) | viability [3]: 86% (inactive) | viability [4]: 100% (inactive) | viability [5]: 98.3% (inactive) | differential viability (reversal) ([6]; H69AR cells + 2 uM doxorubicin): 9.79% (inactive) | viability [6, 9]: 88.5% | viability [6, 10]: 98.3% | inhibition [7]: 0.77% (inactive) | inhibition [8]: 0.17% (inactive)

Source: PubChem BioAssay
